RGS4 inh: inhibitors of human RGS4; P49798; HEK293 M3R/RGS4 inducible, Fluo-4 calcium flux; stronger effect = higher value; triggered by carbachol at its EC20; B-score at 10 µM; 310,000 tested, 0.45% active; AID 463165;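 active = B-score, a plate-corrected calcium signal, over three deviations above library mean, with baseline fluorescence within five deviations of library mean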;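 note: RGS4 expression induced by doxycycline in cells with stable M3 receptor; B-score is computed from the integrated fluorescence ratio over baseline after carbachol; higher B-score means a larger calcium signal and so more RGS4 inhibition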
Target sequence (P49798 whole entry, looked up): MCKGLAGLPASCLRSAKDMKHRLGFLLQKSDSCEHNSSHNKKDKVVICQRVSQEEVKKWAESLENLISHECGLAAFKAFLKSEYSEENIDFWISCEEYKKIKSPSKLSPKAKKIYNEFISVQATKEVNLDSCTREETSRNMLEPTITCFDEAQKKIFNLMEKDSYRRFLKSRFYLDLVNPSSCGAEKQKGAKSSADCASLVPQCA
MrgX1 antag: blocks BAM8-22 activation of human MrgX1 receptor; MRGX1-HEK293 calcium flux, Fluo-4, BAM8-22 antagonism; stronger effect = lower value; B-score at 10 µM; 310,000 tested, 1.3% active;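 active = calcium-response B-score plate-corrected more than 3 library SD below zero, starting fluorescence within 5 deviations, no agonist response on first addition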;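 note: peak minus trough fluorescence over baseline after final BAM8-22 challenge near maximal dose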
MrgX1 agonist: agonists of human MrgX1 receptor; 310,000 tested, 0.44% active; B-score at 10 µM; MrgX1-HEK293 cells, Fluo-4 calcium fluorescence, agonist mode; stronger effect = higher value; AID 588627;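 active = calcium response B-score plate-corrected fluorescence ratio at least 3 library SD, with starting fluorescence B-score inside 5 SD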
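Test system: HEK293 cells stably expressing human MrgX1 receptor; Input: fifteen thousand cells per well; Dosing: compound delivered in addition one of three; Schedule: overnight seeding, then 1 h dark dye loading; Technique: Fluo-4 NW calcium fluorescence; Measure: B-scored fluorescence response ratio; Controls: positive and negative controls per plate.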
RGS4 pot: potentiators or activators of RGS4. HEK293 M3R/inducible RGS4, carbachol calcium flux Fluo4; stronger effect = lower value. B-score at 10 µM. 310,000 tested, 0.92% active. AID 463111;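 active = B-score of the integrated calcium signal more than 4 SD below the library mean, with starting fluorescence not abnormally high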;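 note: negative B-score means reduced calcium response which marks RGS4 activation or potentiation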
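Also added: carbachol at ECmax as muscarinic agonist stimulus; Assay system: HEK293 cells with stable M3R and inducible RGS4; Timing: overnight RGS4 induction, 30 min dye load 37 °C, 20 min compound RT; Measured by: Fluo4-AM (2 µM) calcium-flux fluorescence, kinetic read.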
MrgX1 PAM: allosterically activates human MrgX1 receptor signaling | 310,000 tested, 0.63% active | MrgX1-HEK293, Fluo-4 calcium flux, FDSS; stronger effect = higher value | Q96LB2 | B-score at 10 µM | AID 588675;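 active = plate-corrected calcium response at least 3 library SD above typical, normal starting fluorescence, not activating the receptor alone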;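 note: compound read alongside a low EC10 to EC30 dose of BAM8-22 agonist; peak minus trough fluorescence over baseline measured at the second addition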
* = called active by the depositor; i = inactive; nt = no result given. An excerpt weighted towards active compounds, which were near 3.5% of everything screened.

SMILES	RGS4 inh	MrgX1 antag	MrgX1 agonist	RGS4 pot	MrgX1 PAM
COC(=O)c1cc2ccsc2n1Cc1nc(-c2ccc(Cl)cc2)oc1C	i	i	i	i	i
CC(C)Cn1c(=O)c(C(=O)Nc2ccncc2)c(O)c2ccccc21	i	i	i	-8.9*	i
Cc1coc2cc3oc(=O)c(CCC(=O)NCCCn4ccnc4)c(C)c3cc12	i	i	i	i	i
O=C(O)CSCC(=O)N(Cc1ccccc1)c1nc(-c2ccccc2)c(-c2ccccc2)s1	i	-4.7*	i	i	i
CCN(CC)S(=O)(=O)c1ccc(-n2cnc3cc(C)c(C)cc32)nc1	i	i	i	i	i
COc1ccc(CN(C)C(C)C(=O)Nc2ccc(S(=O)(=O)N3CCCC3)cc2)c(OC)c1OC (stereo not drawn)	i	i	i	i	i
COc1ccc(CC(=O)NNS(=O)(=O)c2ccccc2)cc1OC	i	-8*	i	i	i
Cc1cccc(N(C(=O)c2snc(C(N)=O)c2N)C(C(=O)NCC2CCCO2)c2cccs2)c1 (stereo not drawn)	i	-4.7*	i	i	i
Cc1ccc(-c2nc3ccccc3[nH]2)cc1NC(=S)NC(=O)c1ccccc1Br	i	i	i	-7.1*	i
COc1ccc(S(=O)(=O)N2CCN(C)CC2)cc1NC(=O)c1ccccc1	i	i	i	i	i
Oc1ccccc1N1CCN(c2ncnc3scc(-c4ccccc4)c23)CC1	i	i	i	-7.4*	i
Cc1cc(S(=O)(=O)N2CCCCC2CCNC(=O)C(=O)NCC2CCCO2)ccc1F (stereo not drawn)	i	i	i	i	i
COc1ccccc1OCC(=O)Nc1sc2c(c1C(=O)NCC1CCCO1)CCC2 (stereo not drawn)	i	i	i	i	i
COc1cc(/C=C2/C(=O)NN(c3cccc(C)c3)C2=O)cc([N+](=O)[O-])c1O	i	-9.6*	i	i	i
O=C(OCc1cccc([N+](=O)[O-])c1)c1ccc2ccccc2n1	i	i	i	i	12*
CCN(CC)CCOC(=O)c1ccc(NC(=O)CCCN2C(=O)/C(=C\c3cccs3)SC2=S)cc1	i	i	i	-7.6*	i
CCOC(=O)C1CCN(S(=O)(=O)c2ccc3c(c2)CCCN3C(C)=O)CC1	i	i	i	i	i
COC(=O)Cc1ccc(NC(=S)N2CCN(c3cc(Cl)ccc3C)CC2)cc1	i	i	i	i	i
COc1ccc(CN2CCNC(=O)C2CC(=O)NCCCn2cccn2)c(OC)c1 (stereo not drawn)	i	i	i	i	i
CCSc1nsc(NC(=O)Nc2ccc(F)cc2F)n1	i	i	i	i	i
Cc1[nH]c2ccccc2c1C1(O)C(=O)N(C(C)C)c2ccccc21 (stereo not drawn)	i	i	i	i	i
COC(=O)c1ccc(/C=C2\CCn3c2nc2cc(C(=O)O)ccc2c3=O)cc1	i	i	i	i	i
COC(=O)c1ccc(NC(=O)CSc2ccccn2)cc1	i	i	i	i	i
O=C1NN(c2cccc(Br)c2)C(=O)/C1=C/c1cccs1	i	i	30*	i	i
CC1CC(C)CN(C(=O)CSc2nc(Cc3cccs3)nc3ccccc23)C1 (stereo not drawn)	i	i	i	-7.1*	i
O=C1NC(=S)N(C(=O)c2ccc(F)cc2)/C1=C/c1ccccc1	i	-5.5*	i	i	i
COC(=O)c1ccc(NC(=S)Nc2ccccc2)cc1	i	i	i	i	i
CCCOC(=O)c1c(-c2ccc(OC)cc2)oc2ccc(-c3ccc(OC)nc3)cc12	i	-8.3*	i	i	i
O=C(CC1Sc2ccccc2NC1=O)Nc1cccnc1 (stereo not drawn)	i	i	i	i	i
N#C/C(C(N)=O)=C1/CCc2ccccc2N1	i	-4.9*	i	i	i

Screens: PubChem, Johns Hopkins Ion Channel Center
